Assay results published in PubChem BioAssay.
Results filed as inconclusive are left out.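 How the source made its calls, unless noted: active means viability increase at or above a cutoff of the median across tested compounds plus 3 SD (cut at about 8.5% in these data, passing the limit was not always enough); inconclusive means some gains above the cutoff, reason not given; inactive means the rest.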

Legend:
[1] = OD615 S. cerevisiae growth inhibition, permissive medium, pilot counter-assay, permissive growth control for S. cerevisiae lifespan shortening project (AID 705;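 active means growth inhibition above 25% in both replicates, a cutoff set 3 SD above the mean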); conditions: OD615, 24 h, at 10 µM, stronger effect = higher value
Procedure, shortened: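 System: engineered DeaD yeast; Medium: permissive raffinose/galactose medium; Compound dosing: 10 µM single dose, 0.25% DMSO; Incubation: 4 h cell pre-growth, 24 h exposure at 30 °C; Technique: OD at 615 nm; Evaluation: growth inhibition from lowered OD615 after 24 h.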

[2] = Restrictive medium S. cerevisiae growth inhibition, OD615, pilot screen of yeast lifespan reduction project, restrictive growth control (AID 706;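 active means growth inhibition above a set limit, 3 SD over mean compound inhibition, in both replicates, cut at about 43% in these data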;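 further: modified DeaD lifespan yeast strain shifted to restrictive glucose medium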); conditions: OD615, 48 h, at 10 µM, stronger effect = higher value
Procedure, shortened: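 Material: modified S. cerevisiae; buffer or medium: CSMM-D glucose medium; doses: one concentration, 10 µM final, 0.25% DMSO; incubation: 48 h compound exposure at 30 °C; detection: optical density at 615 nm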

[3] = viability gain of MRP-1-high H69AR cells under doxorubicin, pilot screen, MRP-1 activator project, CellTiter-Glo, duplicate (AID 807); conditions: H69AR viability with doxorubicin, CellTiter-Glo luminescence; at 10 µM; stronger effect = higher value;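 further: compound pretreatment 18-22 h then 72 h combined with doxorubicin; 0% = doxorubicin alone and 100% = vehicle without doxorubicin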
[4] = growth suppression of beta-catenin knockout HCT116, pilot screen, human colon tumor cells (AID 823;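 active means cell viability at or below a set limit in both duplicate runs, the limit being the all-compound median minus 4 SD, cut at about 23% in these data, passing the limit was not always enough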;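 further: 0% = wells killed by 20 µM Hyamine and 100% = untreated DMSO cell wells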); conditions: CellTiter-Glo, 60 h, at 10 µM, stronger effect = lower value
[5] = growth suppression of PTEN-deleted HCT116, pilot screen, cell-based, HCT116 clonal line, CellTiter-Glo (AID 824;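 active means viability at or below 27.92% in each of two runs, the all-compound median minus 4 SD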;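 further: 0% = 20 µM Hyamine control and 100% = vehicle cell control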); conditions: 60 h, at 10 µM, stronger effect = lower value
[6] = inhibitors of the yeast RAM network, pilot screen, dse1pr::URA3 reporter, 5-FOA selection (AID 869;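 active means inhibition over a set limit, the all-compound mean plus 3 SD, in both replicate runs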;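 further: 0% = DMSO wells with no growth and 100% = 10 µM 1-NA-PP1 with full growth; RAM network block rescues cells from 5-FOA so hits raise OD615 growth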); conditions: S. cerevisiae dse1pr::URA3 5-FOA growth, OD615, 2 d; at 10 µM; stronger effect = higher value; strain carries analog-sensitive mutant Cbk1 kinase
[7] = RAM signaling pathway blockade in yeast – S. cerevisiae, Pdr1DBD-CYC8 efflux-inhibited sensitized strain, primary screen (AID 1298;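 active means RAM network inhibition above 8.4% in each of two replicates, 3 SD over the compound average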;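 further: 0% = DMSO untreated cells without growth and 100% = 10 µM 1-NA-PP1 full growth; higher means more yeast growth rescued from 5-FOA killing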); conditions: S. cerevisiae cbk1-as DSE1-URA3 strain, 5-FOA growth OD615, 2 d; at 50 µM; stronger effect = higher value

Cc1cc(C)c2c(=O)[nH]c(SCC(=O)N3CCCCC3)nc2n1
inactive: growth inhibition [1] -12.1% | growth inhibition [2] -6.02% | viability increase [3] -0.84% | viability [4] 93.1% | viability [5] 101% | inhibition [6] 0.535% | RAM network inhibition [7] 2.3%

CC(=O)Oc1ccc(N2C(=O)C3C4C=CC(O4)C3C2=O)cc1 (configuration not stated)
inactive: growth inhibition [1] 14.2% | growth inhibition [2] 27.7% | viability increase [3] -1.46% | viability [4] 92.1% | viability [5] 101% | inhibition [6] 2.19% | RAM network inhibition [7] 0.14%

CC(=O)Nc1nnc(SCc2cccc(F)c2)s1
inactive: growth inhibition [1] -1.17% | growth inhibition [2] -1.06% | viability increase [3] -0.12% | viability [4] 108% | viability [5] 104% | inhibition [6] 1.99% | RAM network inhibition [7] 4.84%

COc1nc(NCCC2=CCCCC2)nc(OC)n1
inactive: growth inhibition [1] -12.2% | growth inhibition [2] 2.74% | viability increase [3] 2.72% | viability [4] 98.6% | viability [5] 99.4% | inhibition [6] 0.235% | RAM network inhibition [7] 3.01%

Cc1cccc(NC(=O)c2ccc(S(=O)(=O)N3CCCCC3)cc2)n1
inactive: growth inhibition [1] -8.26% | growth inhibition [2] -4% | viability increase [3] 1.43% | viability [4] 94.5% | viability [5] 87% | inhibition [6] -0.09% | RAM network inhibition [7] 0.16%

Cc1csc2ncc(C(=O)NCc3ccccn3)c(=O)n12
inactive: growth inhibition [1] -10.9% | growth inhibition [2] 3.67% | viability increase [3] -0.65% | viability [4] 100% | viability [5] 96.7% | inhibition [6] 1.58% | RAM network inhibition [7] 1.6%

Cc1cccc(C(=O)Nc2cc(=O)n(C)c(=O)n2C)c1
inactive: growth inhibition [1] -14.2% | growth inhibition [2] -21.9% | viability increase [3] -0.85% | viability [4] 105% | viability [5] 92.4% | inhibition [6] 0.905% | RAM network inhibition [7] 1.04%

CC(C)OC(=O)CSc1nnc(-c2ccncc2)n1N
inactive: growth inhibition [1] -8.12% | growth inhibition [2] -10.2% | viability increase [3] -2.11% | viability [4] 97.5% | viability [5] 97.1% | inhibition [6] 1.8% | RAM network inhibition [7] 3.83%

CCOC(=O)c1c(C)[nH]c(C(=O)OC)c1CCC(=O)OC
inactive: growth inhibition [1] -9.89% | growth inhibition [2] -23.6% | viability increase [3] -2.86% | viability [4] 90.8% | viability [5] 91.9% | inhibition [6] 2.56% | RAM network inhibition [7] 2.65%

CCOC(=O)Cn1c(=O)oc2cc(S(=O)(=O)N3CCC(N4CCCCC4)CC3)ccc21
inactive: growth inhibition [1] -7.51% | growth inhibition [2] -9.77% | viability increase [3] 0.75% | viability [4] 101% | viability [5] 105% | inhibition [6] 1.06% | RAM network inhibition [7] 0.21%

O=C(CCCOc1ccccc1)Nc1ccc2c(c1)OCCO2
inactive: growth inhibition [1] 1.88% | growth inhibition [2] 7.45% | viability increase [3] -4.17% | viability [4] 102% | viability [5] 102% | inhibition [6] 1.16% | RAM network inhibition [7] 3.58%

COC(=O)c1c(NC(=O)CSc2nnnn2-c2ccccc2)sc2c1CCC(C)C2 (configuration not stated)
inactive: growth inhibition [1] -21.3% | growth inhibition [2] -21.2% | viability increase [3] -1.07% | viability [4] 84.4% | viability [5] 78.3% | inhibition [6] 2.46% | RAM network inhibition [7] 10.1%

CCOC(=O)c1ccc(NCn2c(=O)oc3ccccc32)cc1
inactive: growth inhibition [1] -8.51% | growth inhibition [2] -15.7% | viability increase [3] -4.09% | viability [4] 88.5% | viability [5] 87.6% | inhibition [6] -0.385% | RAM network inhibition [7] -0.1%

NC(=O)C1(N2CCCCC2)CCN(C(=O)c2cccs2)CC1
inactive: growth inhibition [1] -8.17% | growth inhibition [2] -16.6% | viability increase [3] 0.57% | viability [4] 105% | viability [5] 92.3% | inhibition [6] 0.955% | RAM network inhibition [7] 1.19%

O=C(CCN1CCN(c2ccccc2)CC1)Nc1ccc2c(c1)OCO2
inactive: growth inhibition [1] -5.71% | growth inhibition [2] 0.05% | viability increase [3] -4.06% | viability [4] 91.7% | viability [5] 92.4% | inhibition [6] 2.58% | RAM network inhibition [7] 1.28%

COc1ccc(C)cc1NC(=O)CN1C(=O)c2ccccc2S1(=O)=O
inactive: growth inhibition [1] 6.31% | growth inhibition [2] 10.8% | viability increase [3] -2.12% | viability [4] 102% | viability [5] 94.4% | inhibition [6] 3.04% | RAM network inhibition [7] 4.58%
